Test results from ChEMBL document CHEMBL2146426, “Antitubercular nitrofuran isoxazolines with improved pharmacokinetic properties” (Bioorg Med Chem, 2012).
In brackets after ≈: the same amount, converted by molar mass.

Key:
[1] = Solubility of the compound at pH 7.4 after 18 hrs by UV spectrometry; type: physicochemical; settings: buffer, pH 7.4
Method in brief: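 10 mM DMSO stocks diluted 100-fold in system solution buffer pH 7.4 and held 18 h at room temperature. Filtered, diluted 1:1 with isopropanol and measured by UV (230–500 nm). Compared against a 600-fold diluted reference in buffer/isopropanol. Triplicates.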

[2] = Half life in mouse liver microsomes; type: ADME, Microsome
Method in brief: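 Mouse liver microsomes at 0.6381 mg/mL protein in 0.1 M potassium phosphate pH 7.4 with EDTA. Reaction started with NADPH regenerating system at 37°C; six time points including 0, triplicate wells. Quenched in cold acetonitrile with warfarin internal standard, analysed by LC–MS. Half-life from a first-order least-squares fit.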

[3] = Half life in human liver microsomes; type: ADME, Microsome
[4] = Apparent permeability of the compound from apical to basal side of human Caco2 cells at 50 umol/L after 2 hrs by UPLC/MS analysis; type: ADME, cell-based; settings: Caco-2
Method in brief: (§1)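 Caco-2 monolayers grown 7 days on Transwell inserts, washed with HBSS/HEPES pH 7.4. Compound at 50 µmol/L added apically or basolaterally, then 2 h at 37°C. Receiver side sampled and quantified by UPLC/MS. Papp = (dQ/dt)/(A×C0), triplicates.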

[5] = Apparent permeability of the compound from basal to apical side of human Caco2 cells at 50 umol/L after 2 hrs by UPLC/MS analysis; type: ADME, cell-based; settings: Caco-2; method in brief: as §1
[6] = Plasma protein binding in mouse at 10 uM after 4 hrs by LC/MS analysis; type: ADME, cell-free; settings: read-out: PPB (converted)
Method in brief: (§2)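 Compound at 10 µM (0.1% DMSO) in mouse or human plasma. Rapid equilibrium dialysis (MWCO 8K) against DPBS pH 7.4, 4 h at 37°C with orbital shaking. Both chambers matrix-matched, precipitated with acetonitrile containing warfarin internal standard, quantified by LC–MS. %Free = buffer/plasma × 100; %Bound = 100 − %Free.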

[7] = Plasma protein binding in human at 10 uM after 4 hrs by LC/MS analysis; type: ADME, cell-free; settings: read-out: PPB (converted); method in brief: as §2
[8] = tested on: Staphylococcus aureus; assay: Antibacterial activity against Staphylococcus aureus ATCC 29213 after overnight incubation by microbroth dilution technique; type: functional
Method in brief: (§3)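 Two-fold serial broth dilutions per CLSI; inoculum about 10^5 CFU/mL; top final drug concentration 200 µg/mL; incubated aerobically overnight at 37°C. MIC read visually as the lowest concentration with no visible growth.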

[9] = tested on: Streptococcus pyogenes; assay: Antibacterial activity against Streptococcus pyogenes ATCC 700294 after overnight incubation by microbroth dilution technique; type: functional; method in brief: as §3
[10] = tested on: Bacillus anthracis; assay: Antibacterial activity against Bacillus anthracis Sterne 34F2 after overnight incubation by microbroth dilution technique; type: functional
Method in brief: (§4)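 Non-mycobacterial strains: two-fold serial dilutions in broth by CLSI microbroth dilution. Inoculum about 10^5 cfu/mL; top final drug concentration 200 µg/mL. Aerobic incubation at 37°C overnight. MIC read visually as the lowest concentration with no visible growth.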

[11] = tested on: Escherichia coli; assay: Antibacterial activity against Escherichia coli K12 after overnight incubation by microbroth dilution technique; type: functional; settings: K-12; method in brief: as §4
[12] = Cmax in Sprague-Dawley rat at 10 mg/kg, iv; type: ADME, organism-based; design: dose 10 mg/kg, route intravenous; settings: in vivo
Method in brief: (§5)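 Rats, n=5, given 10 mg/kg IV via femoral vein catheter. Vehicle was 2% ethanol/saline or 30% DMSO/30% propylene glycol/20% PEG 3000/20% saline, depending on compound. Plasma sampled 0–48 h and urine collected in intervals to 48 h; both assayed by LC-MS/MS after acetonitrile precipitation. Non-compartmental analysis: CL = dose/AUC0-∞; fe = cumulative unchanged urinary amount/dose.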

[13] = AUC (0 to infinity) in Sprague-Dawley rat at 10 mg/kg, iv; type: ADME, organism-based; design: time infinity, dose 10 mg/kg, route intravenous; settings: plasma; method in brief: as §5
[14] = Half life in Sprague-Dawley rat at 10 mg/kg, iv; type: ADME, organism-based; design: dose 10 mg/kg, route intravenous; settings: in vivo; method in brief: as §5
[15] = Clearance in Sprague-Dawley rat at 10 mg/kg, iv; type: ADME, organism-based; design: dose 10 mg/kg, route intravenous; settings: in vivo; method in brief: as §5
[16] = Volume of distribution in Sprague-Dawley rat at 10 mg/kg, iv; type: ADME, organism-based; design: dose 10 mg/kg, route intravenous; settings: in vivo; method in brief: as §5
[17] = Drug excretion in Sprague-Dawley rat urine at 10 mg/kg, iv; type: ADME, organism-based; design: dose 10 mg/kg, route intravenous; settings: read-out: Drug excretion; method in brief: as §5
[18] = tested on: Rattus norvegicus; assay: Oral bioavailability in Sprague-Dawley rat at 100 mg/kg; type: ADME, organism-based; settings: in vivo
Method in brief: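 Fasted rats, n=5, dosed 100 mg/kg by oral gavage. Vehicle was 2% methanol, 60:40 PEG 3000/water or 10% vitamin E TPGS, depending on compound. Plasma sampled to 48 h and assayed by LC-MS/MS. F = (AUCoral×DoseIV)/(AUCIV×Doseoral), referenced to 10 mg/kg IV.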

[19] = tested on: Vero; assay: Cytotoxicity against african green monkey Vero cells after 72 hrs by MTT assay; type: cell-based; settings: Chlorocebus sabaeus
Method in brief: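 Vero cells in DMEM with 10% FBS, seeded at ~10% confluency and left to adhere overnight. Two-fold serial dilutions applied for 72 h at 37°C, 5% CO2. MTT read-out at 570 nm after overnight solubilization.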

[20] = tested on: Rattus norvegicus; assay: Toxicity in Sprague-Dawley rat assessed as seizures at 10 mg/kg, iv; type: organism-based; design: dose 10 mg/kg, route intravenous; settings: in vivo
Method in brief: (§6)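 Observed during rat IV pharmacokinetic study (n=5). Single 10 mg/kg dose via femoral vein catheter, flushed with heparinized locking solution. Vehicle was 2% ethanol/saline or 30% DMSO/30% propylene glycol/20% PEG 3000/20% saline. Animals followed with serial blood sampling to 48 h.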

[21] = tested on: Rattus norvegicus; assay: Toxicity in Sprague-Dawley rat assessed as mortality at 10 mg/kg, iv; type: organism-based; design: dose 10 mg/kg, route intravenous; settings: in vivo; method in brief: as §6
[22] = tested on: Rattus norvegicus; assay: Toxicity in Sprague-Dawley rat assessed as mortality at 100 mg/kg, po; type: organism-based; design: dose 100 mg/kg, route oral; settings: in vivo
Method in brief: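 Observed during rat oral pharmacokinetic study (n=5). Overnight-fasted animals, water ad libitum, received 100 mg/kg by oral gavage. Vehicle was compound-dependent: 2% methanol (sonicated), 60:40 PEG 3000/water, or 10% vitamin E TPGS. Animals followed with sampling to 48 h.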

[23] = tested on: Streptococcus pneumoniae; assay: Antibacterial activity against Streptococcus pneumoniae DAW27 after overnight incubation by microbroth dilution technique; type: functional; method in brief: as §3
[24] = tested on: Enterococcus faecalis; assay: Antibacterial activity against Enterococcus faecalis ATCC 3186 after overnight incubation by microbroth dilution technique; type: functional; method in brief: as §3
[25] = tested on: Bacillus subtilis; assay: Antibacterial activity against Bacillus subtilis ATCC 23857 after overnight incubation by microbroth dilution technique; type: functional; method in brief: as §4

SMILES	solubility at 18 h [1] [µg/mL]	half-life [2] [min]	half-life [3] [min]	Papp A→B at 2 h, 50 µM [4] [×10⁻⁶ cm/s]	Papp B→A at 2 h, 50 µM [5] [×10⁻⁶ cm/s]	fraction unbound at 4 h, 10 µM [6]	fraction unbound at 4 h, 10 µM [7]	MIC [8] [µg/mL]	MIC [9] [µg/mL]	MIC [10] [µg/mL]	MIC [11] [µg/mL]	Cmax [12] [ng/mL]	AUC(0-inf) [13] [ng·h/mL]	half-life [14] [min]	clearance [15] [mL/min/kg]	Vd [16] [L/kg]	dose excreted [17] [%]	MIC [23] [µg/mL]	MIC [24] [µg/mL]	MIC [25] [µg/mL]	also measured
O=[N+]([O-])c1ccc(C2=NOC(c3ccc(N4CCOCC4)nc3)C2)o1 (configuration not stated)	14.1 (≈ 40.9 µM)	73.8	202	6.47	14.2	0.047	0.033	12.5 (≈ 36.3 µM)	25 (≈ 72.6 µM)	25 (≈ 72.6 µM)	> 200	2730	3360	43.2	50.3	2.86	0.02	–	–	–	F [18]: 47.9%; IC50 [19]: 3.2 µg/mL (≈ 9.29 µM); Activity [20]: Non-toxic; Activity [21]: Non-toxic; Activity [22]: Non-toxic
O=[N+]([O-])c1ccc(C2=NOC(c3ccc(N4CCOCC4)c(F)c3)C2)o1 (configuration not stated)	3.2 (≈ 8.86 µM)	–	–	–	–	0.061	0.066	25 (≈ 69.2 µM)	200 (≈ 554 µM)	12.5 (≈ 34.6 µM)	> 200	–	–	–	–	–	–	200 (≈ 554 µM)	200 (≈ 554 µM)	200 (≈ 554 µM)	–
O=[N+]([O-])c1ccc(C2=NOC(c3ccc(N4CCSCC4)cc3)C2)o1 (configuration not stated)	1.9 (≈ 5.29 µM)	2.4	12.6	9.62	11.4	0.013	0.015	–	> 200	–	> 200	–	–	–	–	–	–	–	100 (≈ 278 µM)	–	–
O=[N+]([O-])c1ccc(C2=NOC(c3ccc(N4CC[S+]([O-])CC4)cc3)C2)o1 (configuration not stated)	28.9 (≈ 77 µM)	52.2	272	24.2	27.2	0.178	0.223	6.25 (≈ 16.6 µM)	50 (≈ 133 µM)	12.5 (≈ 33.3 µM)	100 (≈ 266 µM)	–	–	–	–	–	–	50 (≈ 133 µM)	100 (≈ 266 µM)	6.25 (≈ 16.6 µM)	–
CN1CCN(c2ccc(C3CC(c4ccc([N+](=O)[O-])o4)=NO3)cc2)C(=O)C1 (configuration not stated)	28.8 (≈ 77.8 µM)	–	–	–	–	0.239	0.426	6.25 (≈ 16.9 µM)	50 (≈ 135 µM)	12.5 (≈ 33.8 µM)	50 (≈ 135 µM)	1190	960	36.6	194	3.1	0.68	50 (≈ 135 µM)	100 (≈ 270 µM)	6.25 (≈ 16.9 µM)	F [18]: 58.3%; IC50 [19]: 20.3 µg/mL (≈ 54.8 µM); Activity [20]: Toxic; Activity [21]: Toxic; Activity [22]: Non-toxic
